Published values of several laboratories.

SMILES	target or system	test	system	conditions	measurement	result
CC(C)(C)OC(=O)N1CCN(c2cc(C(=O)NCC(=O)O)ccc2NC(=O)c2cc(Br)c(Br)[nH]2)CC1	Enterococcus faecium	microbial growth, broth dilution	ATCC35667		MIC	> 32 µg/mL
C=CC(=O)NC1CCN(c2ncc3ncnc(Nc4ccc(Oc5ccc6c(c5)ncn6C)c(C)c4)c3n2)CC1	HCC95	cell growth or viability			EC50	2.07 µM
Nc1ccc(/C=C/C(=O)N2CCc3c(oc4c(-c5ccc(F)cc5)cc(-c5ccc(C(=O)N6C[C@@H]7[C@H](C6)C7(F)F)nn5)cc34)C2)cn1	CFPAC-1	cell growth or viability, CCK-8		72 h	IC50	> 20 µM
Cc1cc(C)c(C#N)c(SCC(=O)Nc2ccccc2)n1	Trypanosoma brucei	parasite growth, resazurin			EC50	> 64 µM
NNC(=O)c1cn(Cc2ccccc2)c2ccc(Oc3ccccc3)cc2c1=O	Trypanosoma brucei	parasite growth, resazurin		72 h	EC50	0.43 µM
Cc1cc(C)c(C#N)c(SCC(=O)c2cccc(N)c2)n1	Trypanosoma brucei	parasite growth, resazurin			EC50	> 64 µM
O=C(N/N=C/c1ccc([N+](=O)[O-])o1)c1cn(Cc2ccccc2)c2ccc([N+](=O)[O-])cc2c1=O	Trypanosoma brucei	parasite growth, resazurin		72 h	EC50	0.37 µM
Cc1[nH]c(C(=O)Nc2ccc(C(=O)NCC(=O)O)cc2N2CCN(C(=O)OC(C)(C)C)CC2)c(Cl)c1Cl	Enterococcus faecium	microbial growth, broth dilution	ATCC35667		MIC	> 32 µg/mL
Nc1ccc(/C=C/C(=O)N2CCc3c(oc4c(-c5ccc(F)cc5)cc(-c5ccc(C(=O)N6CCOCC6)nn5)cc34)C2)cn1	CFPAC-1	cell growth or viability, CCK-8		72 h	IC50	> 20 µM
Cc1cc(C)c(C#N)c(SCC(=O)c2ccccn2)n1	Trypanosoma brucei	parasite growth, resazurin			EC50	> 64 µM
N=C(N)c1ccc(OCCCCCOc2ccc(C(=N)N)cc2)cc1	Trypanosoma brucei	parasite growth, resazurin		72 h	EC50	0.005 µM
Cc1cc(C)c(C#N)c(SC2COc3ccccc3C2=O)n1 (stereo not shown)	Trypanosoma brucei	parasite growth, resazurin			EC50	51.2 µM
Cl.N[C@@H]1CCN(c2cc(C(=O)NCC(=O)O)ccc2NC(=O)c2cc(Br)c(Br)[nH]2)C1	Enterococcus faecium	microbial growth, broth dilution	ATCC35667		MIC	> 32 µg/mL
Cn1nnc(-c2cccnc2SCC(=O)c2ccc(F)cc2)n1	Trypanosoma brucei	parasite growth, resazurin	RHODESIENSE		EC50	> 64 µM
Cc1[nH]c(C(=O)Nc2ccc(C(=O)NCC(=O)O)cc2N2CC[C@H](N)C2)c(Cl)c1Cl.Cl	Enterococcus faecium	microbial growth, broth dilution	ATCC35667		MIC	> 32 µg/mL
O=C(O)c1ccc2c(c1)nc(Nc1cccc(Cl)c1)c1ccncc12	SK-MES-1	cell growth or viability, crystal violet		48 h	IC50	4.6 µM
